Assay results reported in ChEMBL document CHEMBL1151472, “In vitro interactions between tacrolimus and azoles against Candida albicans determined by different methods” (2008).
Values after ≈ are worked out from the molar mass of the structure shown.

How the values were obtained:
Assay type in all cases: functional
[1] = tested on: Candida albicans; assay: Antimicrobial activity against azole-susceptible Candida albicans isolate CA14 after 48 hrs by broth microdilution method; details: isolate CA14, 48 h
Procedure, shortened: (§1)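 CLSI M27-A2 broth microdilution was run in RPMI 1640 (pH 7.0, 2% dextrose, 0.165 M MOPS). Inoculum was 2.5 × 10^3 CFU/ml, incubated 35°C for 48 h without shaking. Plates were read visually (0–5 scale) and at OD 492 nm. MIC80 = lowest concentration giving an 80% absorbance decrease vs drug-free control. Triplicate.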

[2] = tested on: Candida albicans; assay: Antimicrobial activity against azole-resistant Candida albicans isolate CA10 assessed as growth at 1 ug/ml co-treated with 0.125 ug/ml calcineurin signaling inhibitor tacrolimus after 48 hrs by microdilution checkboard technique relative to control; set-up: scale not given: the % may be the effect or the level left
Procedure, shortened: (§2)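 Checkerboard microdilution in MOPS-buffered RPMI 1640 (pH 7.0, 2% dextrose). Final ranges: azole 0.125–128 μg/ml (FLC) or 0.008–8 μg/ml (ITR, VRC), tacrolimus 0.002–0.125 μg/ml; solvent 1% in single-drug wells. Inoculum 2.5 × 10^3 CFU/ml, 35°C, 48 h. Growth % = background-subtracted OD492 of each well / drug-free well. Triplicate on different days.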

[3] = tested on: Candida albicans; assay: Antimicrobial activity against azole-resistant Candida albicans isolate CA10 assessed as growth at 16 ug/ml co-treated with 0.004 ug/ml calcineurin signaling inhibitor tacrolimus after 48 hrs by microdilution checkboard technique relative to control; set-up: scale not given: the % may be the effect or the level left; procedure, shortened: as §2
[4] = tested on: Candida albicans; assay: Antimicrobial activity against azole-resistant Candida albicans isolate CA10 assessed as growth at 1 ug/ml cotreated with 0.008 ug/ml calcineurin signaling inhibitor Tacrolimus after 48 hrs by microdilution checkboard technique relative to control; set-up: scale not given: the % may be the effect or the level left; procedure, shortened: as §2
[5] = tested on: Candida albicans; assay: Antimicrobial activity against azole-resistant Candida albicans isolate CA10 assessed as growth at 128 ug/ml cotreated with 0.016 ug/ml calcineurin signaling inhibitor tacrolimus after 48 hrs by microdilution checkerboard technique relative to control; set-up: scale not given: the % may be the effect or the level left; procedure, shortened: as §2
[6] = tested on: Candida albicans; assay: Antimicrobial activity against azole-susceptible Candida albicans isolate CA14 co-treated with calcineurin signaling inhibitor tacrolimus after 48 hrs by microdilution checkerboard technique; details: isolate CA14, 48 h
Procedure, shortened: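 Checkerboard microdilution in MOPS-buffered RPMI 1640 (pH 7.0, 2% dextrose) with 2.5 × 10^3 CFU/ml for 48 h at 35°C. Final FK506 was 0.002–0.125 μg/ml. Azole finals were FLC 0.125–128 μg/ml, and ITR and VRC 0.008–8 μg/ml. MIC80 is an 80% OD492 decrease vs drug-free control. Interaction was scored by FICI (synergy ≤0.5, antagonism >4) and by ΔE from triplicates.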

[7] = tested on: Candida albicans; assay: Antimicrobial activity against azole-susceptible Candida albicans isolate CA12 after 48 hrs by broth microdilution method; details: isolate CA12, 48 h; procedure, shortened: as §1
[8] = tested on: Candida albicans; assay: Antimicrobial activity against azole-resistant Candida albicans isolate CA10 assessed as growth at 64 ug/ml co-treated with 0.016 ug/ml calcineurin signaling inhibitor tacrolimus after 48 hrs by microdilution checkboard technique relative to control; set-up: scale not given: the % may be the effect or the level left
Procedure, shortened: (§3)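 CA10 in RPMI 1640 with 2% dextrose and 0.165 M MOPS, pH 7.0. Checkerboard used twofold dilutions, with azole alone in row H and the drug-free growth control in well H1. Final inoculum was 2.5 × 10^3 CFU/ml, incubated 35°C for 48 h, with OD read at 492 nm. Growth % = background-subtracted well OD / drug-free well OD. Run in triplicate on different days.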

[9] = tested on: Candida albicans; assay: Antimicrobial activity against azole-resistant Candida albicans isolate CA10 assessed as growth at 32 ug/ml co-treated with 0.125 ug/ml calcineurin signaling inhibitor tacrolimus after 48 hrs by microdilution checkboard technique relative to control; set-up: scale not given: the % may be the effect or the level left; procedure, shortened: as §3
[10] = tested on: Candida albicans; assay: Antimicrobial activity against azole-resistant Candida albicans isolate CA10 assessed as growth at 0.016 ug/ml after 48 hrs by microdilution checkerboard technique relative to control; procedure, shortened: as §2
[11] = tested on: Candida albicans; assay: Antimicrobial activity against azole-susceptible Candida albicans isolate CA8 after 48 hrs by broth microdilution method; details: isolate CA8, 48 h; procedure, shortened: as §1
[12] = tested on: Candida albicans; assay: Antimicrobial activity against azole-resistant Candida albicans isolate CA10 assessed as growth at 2 ug/ml cotreated with 0.016 ug/ml calcineurin signaling inhibitor Tacrolimus after 48 hrs by microdilution checkboard technique relative to control; set-up: scale not given: the % may be the effect or the level left; procedure, shortened: as §2
[13] = tested on: Candida albicans; assay: Antimicrobial activity against azole-resistant Candida albicans isolate CA10 assessed as growth at 1 ug/ml after 48 hrs by microdilution checkerboard technique relative to control; procedure, shortened: as §2
[14] = tested on: Candida albicans; assay: Antimicrobial activity against azole-resistant Candida albicans isolate CA10 assessed as growth at 2 ug/ml co-treated with 0.031 ug/ml calcineurin signaling inhibitor tacrolimus after 48 hrs by microdilution checkboard technique relative to control; set-up: scale not given: the % may be the effect or the level left
Procedure, shortened: (§4)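 Checkerboard microdilution in RPMI 1640 (pH 7.0, 2% dextrose, 0.165 M MOPS). Azole dilutions run along columns and FK506 along rows, at 4× final concentration. Final inoculum 2.5 × 10^3 CFU/ml from Sabouraud-subcultured cells. Incubated 35°C for 48 h; OD read at 492 nm. Background from microorganism-free plates subtracted. Growth % = well OD / drug-free well OD. Triplicate on different days, values averaged.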

[15] = tested on: Candida albicans; assay: Antimicrobial activity against azole-resistant Candida albicans isolate CA10 assessed as growth at 1 ug/ml cotreated with 0.016 ug/ml calcineurin signaling inhibitor tacrolimus after 48 hrs by microdilution checkerboard technique relative to control; set-up: scale not given: the % may be the effect or the level left; procedure, shortened: as §2
[16] = tested on: Candida albicans; assay: Antimicrobial activity against azole-resistant Candida albicans isolate CA10 assessed as growth at 1 ug/ml cotreated with 0.002 ug/ml calcineurin signaling inhibitor tacrolimus after 48 hrs by microdilution checkerboard technique relative to control; set-up: scale not given: the % may be the effect or the level left; procedure, shortened: as §2
[17] = tested on: Candida albicans; assay: Antimicrobial activity against azole-resistant Candida albicans isolate CA10 assessed as growth at 128 ug/ml co-treated with 0.031 ug/ml calcineurin signaling inhibitor tacrolimus after 48 hrs by microdilution checkboard technique relative to control; set-up: scale not given: the % may be the effect or the level left; procedure, shortened: as §4
[18] = tested on: Candida albicans; assay: Antimicrobial activity against azole-resistant Candida albicans isolate CA10 assessed as growth at 8 ug/ml after 48 hrs by microdilution checkerboard technique relative to control; procedure, shortened: as §3
[19] = tested on: Candida albicans; assay: Antimicrobial activity against azole-resistant Candida albicans isolate CA10 assessed as growth at 64 ug/ml cotreated with 0.063 ug/ml calcineurin signaling inhibitor Tacrolimus after 48 hrs by microdilution checkboard technique relative to control; set-up: scale not given: the % may be the effect or the level left; procedure, shortened: as §3
[20] = tested on: Candida albicans; assay: Antimicrobial activity against azole-resistant Candida albicans isolate CA10 assessed as growth at 0.125 ug/ml cotreated with 0.008 ug/ml calcineurin signaling inhibitor tacrolimus after 48 hrs by microdilution checkerboard technique relative to control; set-up: scale not given: the % may be the effect or the level left; procedure, shortened: as §2
[21] = tested on: Candida albicans; assay: Antimicrobial activity against azole-resistant Candida albicans isolate CA10 assessed as growth at 0.125 ug/ml co-treated with 0.004 ug/ml calcineurin signaling inhibitor tacrolimus after 48 hrs by microdilution checkboard technique relative to control; set-up: scale not given: the % may be the effect or the level left; procedure, shortened: as §2
[22] = tested on: Candida albicans; assay: Antimicrobial activity against azole-resistant Candida albicans isolate CA10 assessed as growth at 0.25 ug/ml cotreated with 0.125 ug/ml calcineurin signaling inhibitor Tacrolimus after 48 hrs by microdilution checkboard technique relative to control; set-up: scale not given: the % may be the effect or the level left; procedure, shortened: as §4
[23] = tested on: Candida albicans; assay: Antimicrobial activity against azole-resistant Candida albicans isolate CA10 assessed as growth at 128 ug/ml co-treated with 0.063 ug/ml calcineurin signaling inhibitor tacrolimus after 48 hrs by microdilution checkboard technique relative to control; set-up: scale not given: the % may be the effect or the level left; procedure, shortened: as §2

`OC(Cn1cncn1)(Cn1cncn1)c1ccc(F)cc1F` [FLUCONAZOLE] gave an MIC [1] of 0.5 µg/mL (≈ 1.63 µM), an Activity [2] of 3% and an Activity [3] of 35%. It also gave an Activity [4] of 25%, an Activity [5] of 18% and an MIC [6] of 0.25 µg/mL. For the same compound, the MIC [7] was 4 µg/mL (≈ 13.1 µM), the Activity [8] was 16% and the Activity [9] was 0%. For the same compound, the Activity [10] was 96%, the MIC [11] was 0.25 µg/mL (≈ 0.816 µM) and the Activity [12] was 20%. It also gave an Activity [13] of 56%, an Activity [14] of 12% and an Activity [15] of 24%. The Activity [16] was 50%, the Activity [17] was 14% and the Activity [18] was 55%. The Activity [19] was 0%, the Activity [20] was 60% and the Activity [21] was 67%. The Activity [22] was 7% and the Activity [23] was 5%.
